In brackets after ≈: the same amount, converted by molar mass. Activity calls are given as the source filed them. The calls are words filed in the database; no cut-off is given here.
How the values were obtained:
[1] = Cytotoxicity against human HepG2 cells after 72 hrs by MTT assay; type: cell-based
How it was run: (§1)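 MTT assay on RD (rhabdomyosarcoma), HepG2 and HeLa cell lines. CC50 is the concentration that cut cell viability by 50% relative to 0.1% DMSO-treated mock-control cells. Values are mean and SD of three independent experiments.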

[2] = Cytotoxicity against human HeLa cells after 72 hrs by MTT assay; type: cell-based; how it was run: as §1
Enterovirus [3] = test: Antiviral activity against Enterovirus 71 infected in human rhabdomyosarcoma cells assessed as inhibition of virus-induced cytopathogenicity after 48 hrs by crystal violet staining method; type: functional, organism-based
How it was run: (§2)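 Virus–cell pairings were EV71 in RD, CVB5 in HepG2, ADV7 in HeLa and influenza A H1N1 in MDCK. Compounds were added […], and total infectivity was read by crystal violet staining. EC50 is the concentration reducing viral replication by 50%. Values are mean SD of three independent experiments.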

unidentified adenovirus [4] = test: Antiviral activity against Adenovirus type 7 infected in human HeLa cells assessed as inhibition of virus-induced cytopathogenicity at 32 ug/ml after 48 hrs by crystal violet staining method; type: functional
How it was run: (§3)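 Single-concentration screen with these pairings: RD/EV71, HepG2/CVB5, HeLa/ADV7, MDCK/H1N1. Cells were infected and kept 48 h in the presence of compound at one fixed concentration; some EV71 tests used the lower level. Inhibition of virus proliferation was read by crystal violet staining.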

[5] = Cytotoxicity against human rhabdomyosarcoma cells after 72 hrs by MTT assay; type: cell-based, Rhabdomyosarcoma cell; how it was run: as §1
Coxsackievirus B5 [6] = test: Antiviral activity against Coxsackievirus B5 infected in human HepG2 cells assessed as inhibition of virus-induced cytopathogenicity at 32 ug/ml after 48 hrs by crystal violet staining method; type: functional; how it was run: as §3
[7] = Selectivity index, ratio of CC50 for human HepG2 cells to EC50 for Coxsackievirus B5 infected in human HepG2 cells; type: toxicity, cell-based; settings: read-out: Ratio CC50/EC50
How it was run: (§4)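 Antiviral pairings were EV71 in RD cells, CVB5 in HepG2 cells and ADV7 in HeLa cells. Compounds were added […], and total infectivity was read by crystal violet staining. EC50 is the concentration that cut viral replication by 50%. CC50 came from MTT relative to 0.1% DMSO mock control. SI = CC50/EC50. Data are from three independent experiments.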

Coxsackievirus B5 [8] = test: Antiviral activity against Coxsackievirus B5 infected in human HepG2 cells assessed as inhibition of virus-induced cytopathogenicity after 48 hrs by crystal violet staining method; type: functional, organism-based; settings: for EC50: Enterovirus B, HepG2, 48 h; how it was run: as §2
unidentified adenovirus [9] = test: Antiviral activity against Adenovirus type 7 infected in human HeLa cells assessed as inhibition of virus-induced cytopathogenicity after 48 hrs by crystal violet staining method; type: functional, organism-based; how it was run: as §2
Influenza A virus [10] = test: Antiviral activity against influenza A virus H1N1 infected in dog MDCK cells assessed as inhibition of virus-induced cytopathogenicity at 32 ug/ml after 48 hrs by crystal violet staining method; type: functional, organism-based; how it was run: as §3
Enterovirus [11] = test: Antiviral activity against Enterovirus 71 infected in human rhabdomyosarcoma cells assessed as inhibition of virus-induced cytopathogenicity at 32 ug/ml after 48 hrs by crystal violet staining method; type: functional; how it was run: as §3
Influenza A virus [12] = test: Antiviral activity against influenza A virus H1N1 infected in dog MDCK cells assessed as inhibition of virus-induced cytopathogenicity after 48 hrs by crystal violet staining method; type: functional, organism-based; how it was run: as §2
[13] = Selectivity index, ratio of CC50 for human rhabdomyosarcoma cells to EC50 for Enterovirus 71 infected in human rhabdomyosarcoma cells; type: toxicity; settings: read-out: Ratio CC50/EC50; how it was run: as §4

Structure (SMILES): O=[N+]([O-])c1ccccc1/C=N/c1sc2c(c1-c1nc3ccccc3s1)CCCC2
- CC50 at 72 h [1]: 393 µg/mL (≈ 937 µM)
- CC50 at 72 h [2]: 369 µg/mL (≈ 880 µM)
- inhibition (INH) (Enterovirus [3]): <50%
- inhibition (unidentified adenovirus [4]): Active
- CC50 at 72 h [5]: 255 µg/mL (≈ 609 µM)
- inhibition (Coxsackievirus B5 [6]): Active
- selectivity ratio [7]: 35
- EC50 (Coxsackievirus B5 [8]): 11.2 µg/mL (≈ 26.7 µM)
- inhibition (INH) (unidentified adenovirus [9]): <50%
- inhibition (Influenza A virus [10]): Active
- inhibition (Enterovirus [11]): Active
- inhibition (INH) (Influenza A virus [12]): <50%

Structure (SMILES): C(=N\c1sc2c(c1-c1nc3ccccc3s1)CCCC2)/c1ccc2c(c1)OCO2
- CC50 at 72 h [1]: 329 µg/mL (≈ 787 µM)
- CC50 at 72 h [2]: 568 µg/mL (≈ 1360 µM)
- EC50 (Enterovirus [3]; Enterovirus, 71, 48 h): 32.6 µg/mL (≈ 77.9 µM)
- inhibition (unidentified adenovirus [4]): Active
- CC50 at 72 h [5]: 299 µg/mL (≈ 714 µM)
- inhibition (Coxsackievirus B5 [6]): Active
- inhibition (INH) (Coxsackievirus B5 [8]): <50%
- inhibition (INH) (unidentified adenovirus [9]): <50%
- selectivity ratio [13]: 9.1
- inhibition (Influenza A virus [10]): Active
- inhibition (Enterovirus [11]): Active
- inhibition (INH) (Influenza A virus [12]): <50%

Structure (SMILES): Fc1ccc(/C=N/c2sc3c(c2-c2nc4ccccc4s2)CCC3)cc1
- CC50 at 72 h [1]: 302 µg/mL (≈ 799 µM)
- CC50 at 72 h [2]: 372 µg/mL (≈ 984 µM)
- inhibition (INH) (Enterovirus [3]): <50%
- inhibition (unidentified adenovirus [4]): Active
- CC50 at 72 h [5]: 290 µg/mL (≈ 765 µM)
- inhibition (Coxsackievirus B5 [6]): Active
- selectivity ratio [7]: 19.4
- EC50 (Coxsackievirus B5 [8]): 15.5 µg/mL (≈ 41 µM)
- inhibition (INH) (unidentified adenovirus [9]): <50%
- inhibition (Influenza A virus [10]): Active
- inhibition (Enterovirus [11]): Active
- inhibition (INH) (Influenza A virus [12]): <50%

Structure (SMILES): Clc1ccc(/C=N/c2sc3c(c2-c2nc4ccccc4s2)CCC3)cc1
- CC50 at 72 h [1]: 430 µg/mL (≈ 1090 µM)
- CC50 at 72 h [2]: 380 µg/mL (≈ 963 µM)
- inhibition (INH) (Enterovirus [3]): <50%
- inhibition (unidentified adenovirus [4]): Active
- CC50 at 72 h [5]: 342 µg/mL (≈ 867 µM)
- inhibition (Coxsackievirus B5 [6]): Active
- inhibition (INH) (Coxsackievirus B5 [8]): <50%
- inhibition (INH) (unidentified adenovirus [9]): <50%
- inhibition (Influenza A virus [10]): Active
- inhibition (Enterovirus [11]): Active
- inhibition (INH) (Influenza A virus [12]): <50%

Structure (SMILES): Fc1ccccc1/C=N/c1sc2c(c1-c1nc3ccccc3s1)CCCC2
- CC50 at 72 h [1]: 398 µg/mL (≈ 1010 µM)
- CC50 at 72 h [2]: 426 µg/mL (≈ 1090 µM)
- inhibition (INH) (Enterovirus [3]): <50%
- inhibition (unidentified adenovirus [4]): Active
- CC50 at 72 h [5]: 319 µg/mL (≈ 812 µM)
- inhibition (Coxsackievirus B5 [6]): Active
- inhibition (INH) (Coxsackievirus B5 [8]): <50%
- inhibition (INH) (unidentified adenovirus [9]): <50%
- inhibition (Influenza A virus [10]): Active
- inhibition (Enterovirus [11]): Active
- inhibition (INH) (Influenza A virus [12]): <50%

Structure (SMILES): Clc1ccccc1/C=N/c1sc2c(c1-c1nc3ccccc3s1)CCCC2
- CC50 at 72 h [1]: 370 µg/mL (≈ 904 µM)
- CC50 at 72 h [2]: 407 µg/mL (≈ 996 µM)
- inhibition (INH) (Enterovirus [3]): <50%
- inhibition (unidentified adenovirus [4]): Active
- CC50 at 72 h [5]: 332 µg/mL (≈ 811 µM)
- inhibition (Coxsackievirus B5 [6]): Active
- inhibition (INH) (Coxsackievirus B5 [8]): <50%
- inhibition (INH) (unidentified adenovirus [9]): <50%
- inhibition (Influenza A virus [10]): Active
- inhibition (Enterovirus [11]): Active
- inhibition (INH) (Influenza A virus [12]): <50%

Structure (SMILES): C(=N\c1sc2c(c1-c1nc3ccccc3s1)CCC2)/c1ccc2c(c1)OCO2
- CC50 at 72 h [1]: 356 µg/mL (≈ 881 µM)
- CC50 at 72 h [2]: 449 µg/mL (≈ 1110 µM)
- inhibition (INH) (Enterovirus [3]): <50%
- inhibition (unidentified adenovirus [4]): Active
- CC50 at 72 h [5]: 310 µg/mL (≈ 766 µM)
- inhibition (Coxsackievirus B5 [6]): Active
- inhibition (INH) (Coxsackievirus B5 [8]): <50%
- inhibition (INH) (unidentified adenovirus [9]): <50%
- inhibition (Influenza A virus [10]): Active
- inhibition (Enterovirus [11]): Active
- inhibition (INH) (Influenza A virus [12]): <50%

Structure (SMILES): Clc1ccc(/C=N/c2sc3c(c2-c2nc4ccccc4s2)CCCC3)c(Cl)c1
- CC50 at 72 h [1]: 384 µg/mL (≈ 865 µM)
- CC50 at 72 h [2]: 542 µg/mL (≈ 1220 µM)
- inhibition (INH) (Enterovirus [3]): <50%
- inhibition (unidentified adenovirus [4]): Active
- CC50 at 72 h [5]: 56.6 µg/mL (≈ 128 µM)
- inhibition (Coxsackievirus B5 [6]): Active
- inhibition (INH) (Coxsackievirus B5 [8]): <50%
- inhibition (INH) (unidentified adenovirus [9]): <50%
- inhibition (Influenza A virus [10]): Active
- inhibition (Enterovirus [11]): Active
- inhibition (INH) (Influenza A virus [12]): <50%

Structure (SMILES): C(=C\c1ccccc1)/C=N/c1sc2c(c1-c1nc3ccccc3s1)CCCC2
- CC50 at 72 h [1]: 467 µg/mL (≈ 1170 µM)
- CC50 at 72 h [2]: 389 µg/mL (≈ 971 µM)
- inhibition (INH) (Enterovirus [3]): <50%
- inhibition (unidentified adenovirus [4]): Active
- CC50 at 72 h [5]: 207 µg/mL (≈ 517 µM)
- inhibition (Coxsackievirus B5 [6]): Active
- selectivity ratio [7]: 31.6
- EC50 (Coxsackievirus B5 [8]): 14.7 µg/mL (≈ 36.7 µM)
- inhibition (INH) (unidentified adenovirus [9]): <50%
- inhibition (Influenza A virus [10]): Active
- inhibition (Enterovirus [11]): Active
- inhibition (INH) (Influenza A virus [12]): <50%

— ChEMBL document CHEMBL2417493, “Novel cycloalkylthiophene-imine derivatives bearing benzothiazole scaffold: synthesis, characterization and antiviral activity evaluation” (Bioorg Med Chem Lett, 2013)
